Test results as given in publication PMC4227764 (Nucleic Acids Research, 2014).
Like-named read-outs stand apart in the source and are kept apart here.

Key:
[1] = molecular target: T1, B. subtilis RNase P (Bacillus subtilis, UniProt P25814); assay: RNase P cleavage activity in response to HTS reagents; type: biochemical
T1 sequence (P25814 1-116): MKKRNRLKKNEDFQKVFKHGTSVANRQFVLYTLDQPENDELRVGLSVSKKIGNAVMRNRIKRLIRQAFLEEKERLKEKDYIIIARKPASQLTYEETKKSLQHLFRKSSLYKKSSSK
Method in brief: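 B. subtilis holoenzyme formed by adding P protein to refolded P RNA, 30 min at 37°C. Enzyme pre-incubated 30 min with 2% DMSO at 30°C. Reaction started with an equal volume of Fl-pre-tRNAAsp substrate, quenched with 80 mM CaCl2 at various times. Fluorescence polarization read at λex 485 nm / λem 520 nm.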

[2] = molecular target: Bacillus subtilis RNase P; type: biochemical; settings: read-out: IC50 for inhibition of RNase P; Buffer B (pH 7.2, 10 mM MgCl2, 100 mM KCl), 50 nM Fl-pre-tRNA^Asp, 0.4 nM RNase P, 4 nM P protein, 37°C
[3] = tested on: Fl-pre-tRNA^Asp; assay: FA titration: binding of compounds to Fl-pre-tRNA^Asp; parameters: species or system Bacillus subtilis; settings: for change in anisotropy (ΔFA) upon binding to Fl-pre-tRNA^Asp: Figure 4A, buffer B; for Kd: read-out: Kd for Fl-pre-tRNA^Asp, 37°C
Method in brief: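 RNA first heat-denatured 3 min at 95°C, then refolded at 37°C. Kd taken from the dependence of the FA signal on compound concentration. Competition run at fixed compound with varied yeast tRNAMix in buffer B.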

[4] = tested on: Escherichia coli RNase P; settings: cited from earlier work
[5] = molecular target: Dictyostelium discoideum RNase P; settings: read-out: Ki (non-competitive); cited from earlier work
[6] = molecular target: native yeast tRNA^Phe; settings: cited from earlier work
[7] = Buffer B + 12 mg/ml yeast tRNA^Mix
[8] = Buffer B, 50 nM Fl-pre-tRNA^Asp

Row | Compound | IC50 [2] [µM] | change in anisotropy (ΔFA) upon binding to Fl-pre-tRNA^Asp [3] [mA] | Kd [3, 7] [µM] | Kd [3, 8] [µM] | IC50 [4] [µM] | other results
1 | C[S+](C)[O-] [DMSO, dimethyl sulfoxide] | – | – | – | – | – | inhibition of RNase P activity ([1]; 2% DMSO): 20%
2 | NC[C@H]1O[C@H](O[C@H]2[C@H](O)[C@@H](O[C@H]3O[C@H](CO)[C@@H](O)[C@H](N)[C@H]3O)[C@H](N)C[C@@H]2N)[C@H](N)[C@@H](O)[C@@H]1O [KanB, kanamycin B] | 52 ± 6 | ~35 | 540 ± 60 | 220 ± 20 | – | –
3 | COc1ccc(C[C@H](N)C(=O)N[C@H]2[C@@H](O)[C@H](n3cnc4c(N(C)C)ncnc43)O[C@@H]2CO)cc1 [puromycin] | – | – | – | – | ~3000 | –
4 | NC[C@@H]1O[C@H](O[C@H]2[C@@H](O)[C@H](O[C@@H]3[C@@H](O)[C@H](N)C[C@H](N)[C@H]3O[C@H]3O[C@H](CN)[C@@H](O)[C@H](O)[C@H]3N)O[C@@H]2CO)[C@H](N)[C@@H](O)[C@@H]1O [NeoB, neomycin B] | 23 ± 3 | ~50 | 100 ± 20 | 90 ± 5 | 60 | Ki [5]: 143 µM; Kd [6]: 90 µM
5 | nonidet P-40 [NP-40] | – | – | – | – | – | effect on RNase P activity ([1]; 0.01–0.1% v/v): unaffected
6 | Spiramycin | – | – | – | – | – | effect on steady-state turnover [4]: activate the steady-state turnover
